Source: ChEMBL document CHEMBL1687883, “Dinoxin B, a withanolide from Datura inoxia leaves with specific cytotoxic activities” (J Nat Prod, 2011)

Legend:
T47D = test: Cytotoxicity against human T47D cells after 48 hrs by CellTiterGlo luminescent assay; format: functional, cell-based
Method in brief: (§1)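 Cells (5000-15 000 per well) were plated and left to adhere for 24 h in standard growth medium under ATCC-recommended conditions. The medium was then replaced and the compound added across varying doses, with DMSO in the final medium. Viability was read by ATP-dependent CellTiter-Glo luminescence, and IC50 values were derived from the dose series.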

MDA-MB-468 = test: Cytotoxicity against human MDA-MB-468 cells after 48 hrs by CellTiterGlo luminescent assay; format: functional, cell-based; settings: MDA-MB-468, 48 h; method in brief: as §1
MCF7 = test: Cytotoxicity against human MCF7 cells after 48 hrs by CellTiterGlo luminescent assay; format: functional, cell-based; settings: MCF7, 48 h; method in brief: as §1
OVCAR-3 = test: Cytotoxicity against human OVCAR3 cells after 48 hrs by CellTiterGlo luminescent assay; format: functional, cell-based; settings: OVCAR-3, 48 h; method in brief: as §1
A549 = test: Cytotoxicity against human A549 cells after 48 hrs by CellTiterGlo luminescent assay; format: functional, cell-based; settings: A549, 48 h; method in brief: as §1
A-427 = test: Cytotoxicity against human A427 cells after 48 hrs by CellTiterGlo luminescent assay; format: functional, cell-based; settings: A-427, 48 h; method in brief: as §1
MDA-MB-231 = test: Cytotoxicity against human MDA-MB-231 cells after 48 hrs by CellTiterGlo luminescent assay; format: functional, cell-based; settings: MDA-MB-231, 48 h; method in brief: as §1
SK-MEL-2 = test: Cytotoxicity against human SK-MEL-2 cells after 48 hrs by CellTiterGlo luminescent assay; format: functional, cell-based; settings: SK-MEL-2, 48 h; method in brief: as §1
SK-MEL-5 = test: Cytotoxicity against human SK-MEL-5 cells after 48 hrs by CellTiterGlo luminescent assay; format: functional, cell-based; settings: SK-MEL-5, 48 h; method in brief: as §1
HCT-116 = test: Cytotoxicity against human HCT116 cells after 48 hrs by CellTiterGlo luminescent assay; format: functional, cell-based; settings: HCT-116, 48 h; method in brief: as §1
SW48 = test: Cytotoxicity against human SW48 cells after 48 hrs by CellTiterGlo luminescent assay; format: functional, cell-based; settings: SW48, 48 h; method in brief: as §1
[1] = Cytotoxicity against rat IEC-6 cells after 48 hrs by CellTiterGlo luminescent assay; format: cell-based; settings: IEC-6, 48 h; method in brief: as §1
HepG2 = test: Cytotoxicity against human HepG2 cells after 48 hrs by CellTiterGlo luminescent assay; format: functional, cell-based; settings: HepG2, 48 h; method in brief: as §1
UACC-62 = test: Cytotoxicity against human UACC62 cells after 48 hrs by CellTiterGlo luminescent assay; format: functional, cell-based; settings: UACC-62, 48 h; method in brief: as §1
[2] = Cytotoxicity against human NHF177 cells after 48 hrs by CellTiterGlo luminescent assay; format: cell-based; settings: NHF177, 48 h; method in brief: as §1
RKO = test: Cytotoxicity against human RKO cells after 48 hrs by CellTiterGlo luminescent assay; format: functional, cell-based; method in brief: as §1
[3] = Cytotoxicity against human Hep3B cells after 48 hrs by CellTiterGlo luminescent assay; format: functional, cell-based, Hep 3B2; method in brief: as §1
MDA-MB-453 = test: Cytotoxicity against human MDA-MB-453 cells after 48 hrs by CellTiterGlo luminescent assay; format: functional, cell-based; settings: MDA-MB-453, 48 h; method in brief: as §1
Huh-7 = test: Cytotoxicity against human HuH7 cells after 48 hrs by CellTiterGlo luminescent assay; format: functional, cell-based; settings: Huh-7, 48 h; method in brief: as §1
[4] = Cytotoxicity against human Hs 578T cells after 48 hrs by CellTiterGlo luminescent assay; format: functional, cell-based; method in brief: as §1
HUVEC = test: Cytotoxicity against human HUVEC cells after 48 hrs by CellTiterGlo luminescent assay; format: cell-based; method in brief: as §1
SK-MEL-28 = test: Cytotoxicity against human SK-MEL-28 cells after 48 hrs by CellTiterGlo luminescent assay; format: functional, cell-based; settings: SK-MEL-28, 48 h; method in brief: as §1
COLO 205 = test: Cytotoxicity against human COLO205 cells after 48 hrs by CellTiterGlo luminescent assay; format: functional, cell-based; settings: COLO 205, 48 h; method in brief: as §1

Structure (SMILES): CC1=C(CO)C(=O)O[C@@H]([C@@H](CO)[C@H]2CC[C@H]3[C@@H]4CC=C5CC=CC(=O)[C@]5(C)[C@H]4C[C@@H](O)[C@]23C)C1
- IC50 (T47D): 990 nM
- IC50 (MDA-MB-468): 750 nM
- IC50 (MCF7): 870 nM

Structure (SMILES): CC1=C(CO[C@@H]2O[C@H](CO)[C@@H](O)[C@H](O)[C@H]2O)C(=O)O[C@@H]([C@@H](CO)[C@H]2CC[C@H]3[C@@H]4CC=C5CC=CC(=O)[C@]5(C)[C@H]4C[C@@H](O)[C@]23C)C1 [DINOXIN B]
- IC50 (OVCAR-3): 3200 nM
- IC50 (A549): 3400 nM
- IC50 (A-427): 870 nM
- IC50 (MDA-MB-231): 1000 nM
- IC50 (SK-MEL-2): 360 nM
- IC50 (SK-MEL-5): 1400 nM
- IC50 (HCT-116): 1000 nM
- IC50 (T47D): 220 nM
- IC50 (SW48): 580 nM
- IC50 [1]: 3300 nM
- IC50 (HepG2): 1500 nM
- IC50 (MDA-MB-468): 580 nM
- IC50 (UACC-62): 500 nM
- IC50 [2]: 1230 nM
- IC50 (RKO): 360 nM
- IC50 [3]: 670 nM
- IC50 (MDA-MB-453): 3000 nM
- IC50 (Huh-7): 1500 nM
- IC50 [4]: 440 nM
- IC50 (HUVEC): 740 nM
- IC50 (SK-MEL-28): 2300 nM
- IC50 (COLO 205): 2200 nM
- IC50 (MCF7): 610 nM
